# Screens from PubChem BioAssay.
# SENP1 FRET inh = human SENP1 catalytic domain inhibitors, primary screen, biochemical, FRET, uHTS; recombinant SENP1 catalytic domain, CyPet-SUMO1-YPet FRET cleavage; inhibition, % at 10 µM; hit rate 0.21% among 360,000;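 active = inhibition at least 30% at 10 µM, raw YFP signal under a set limit, fluorescence ratio 0.5 to 1.5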;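 note: 0% = enzyme with DMSO and 100% = no enzyme wells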
# Target sequence (Q9P0U3 419-644 limits assumed): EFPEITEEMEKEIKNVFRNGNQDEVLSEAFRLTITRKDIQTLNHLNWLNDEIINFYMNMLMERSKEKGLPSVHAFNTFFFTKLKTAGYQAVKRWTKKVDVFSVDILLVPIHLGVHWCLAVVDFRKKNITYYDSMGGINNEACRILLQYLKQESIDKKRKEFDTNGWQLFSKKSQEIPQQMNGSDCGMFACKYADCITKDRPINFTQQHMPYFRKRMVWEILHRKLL
#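 Assay system: hSENP1 catalytic domain, recombinant. Amount: SENP1 enzyme, 20 pM final. Schedule: 50 min reaction, RT, dark. Technique: FRET, CFP and YFP emission. Control set: no-enzyme wells low, DMSO-plus-enzyme wells high control.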
# TPT1 inh = Candida albicans TPT1 enzyme inhibitors, primary screen, biochemical, fluorescence polarization. recombinant caTPT1, FP RNA substrate dephosphorylation. inhibition, % at 5 µM. hit rate 0.81% among 300,000. AID 1962, 2009;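 active = inhibition above the mean of all tested compounds plus 3 SD, set per screening campaign, cut at about 24% in these data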;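 note: plate controls were DMSO alone for no effect and ferristatin control at 100 nM for full effect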
# CSN inh = inhibitors of CSN-mediated cullin deneddylation, primary screen, biochemical, fluorescence polarization, uHTS; AID 651999, 2013; Purified CSN, SCF-Nedd8-OG deneddylation; inhibition, % at 12.5 µM; hit rate 0.38% among 360,000;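 active = pattern-corrected inhibition above about 35%, with an unprinted fluorescence ratio check between 0.5 and 1.5, limit read from the data, passing the limit was not always enough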;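 note: 0% = enzyme with substrate and 100% = substrate without enzyme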
#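 Material: human Csn5 produced in HEK293T cells; Input: enzyme 0.24 nM; Reagent: SCFSkp2-Nedd8OG substrate at 10 nM final; Dosing: 12.5 µM compound; Incubation: 90 min reaction at room temperature; Detection: fluorescence polarization of the substrate; Evaluation: % inhibition of substrate cleavage by Csn5; Control set: substrate-only high control, full reaction low control.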
# Rpn11 block = Rpn11 (PSMD14) deubiquitinase inhibitors, primary screen, biochemical, fluorescence polarization, uHTS; 26S proteasome non-ATPase regulatory subunit 14 (Homo sapiens), O00487; human 26S proteasome, Ub4-pepOG fluorescence polarization; 20S core pre-blocked with epoxomicin; inhibition, % at 20 µM; hit rate 0.59% among 360,000; AID 588493, 2011;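 active = inhibition at 20 µM, scaled to each plate's controls, above about 33%, limit read from the data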
# Target sequence (O00487 whole entry, looked up): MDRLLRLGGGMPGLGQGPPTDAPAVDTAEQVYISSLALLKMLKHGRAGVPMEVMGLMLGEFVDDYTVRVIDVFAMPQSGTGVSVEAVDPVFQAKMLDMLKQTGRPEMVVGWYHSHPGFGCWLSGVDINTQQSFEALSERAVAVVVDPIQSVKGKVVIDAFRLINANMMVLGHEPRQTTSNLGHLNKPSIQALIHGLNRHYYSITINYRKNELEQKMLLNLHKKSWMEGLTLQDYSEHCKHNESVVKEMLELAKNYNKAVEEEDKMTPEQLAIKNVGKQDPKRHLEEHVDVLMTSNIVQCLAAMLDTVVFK
# HNF4A DNA FP = change in binding of human HNF4A to DNA, primary screen, biochemical, fluorescence polarization, FITC-DNA; Hepatocyte nuclear factor 4-alpha (Homo sapiens), P41235; 1 h; activity change, % at 10 µM; hit rate 0.3% among 360,000; in the data active = activity change above about 30%, passing the limit was not always enough
# caTPT1 confirm = Candida albicans TPT1 inhibitors, confirmation, biochemical, fluorescence polarization, triplicate; shares compounds with TPT1 inh; recombinant caTPT1, RNase T1 coupled; inhibition, % at 5 µM; hit rate 74% among 2,400;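 active = inhibition above the primary screen limit, the mean inhibition of all tested compounds plus 3 SD, cut at about 25% in these data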
# RNase T1 counter = RNase T1 inhibitors, counter-screen for TPT1 inhibitor project, biochemical, fluorescence polarization; hit rate 83% among 2,400; inhibition, % at 5 µM; shares compounds with TPT1 inh; RNase T1 cleavage, 1536-well;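 active = inhibition above the solvent-only control well mean plus 3 SD, limit set per screening run, cut at about 23% in these data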;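 note: plate controls were DMSO wells with enzyme for no effect and wells without RNase T1 for full effect; inhibitors block cleavage so intact labeled substrate keeps polarization high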
# Target sequence (P00651 whole entry, looked up): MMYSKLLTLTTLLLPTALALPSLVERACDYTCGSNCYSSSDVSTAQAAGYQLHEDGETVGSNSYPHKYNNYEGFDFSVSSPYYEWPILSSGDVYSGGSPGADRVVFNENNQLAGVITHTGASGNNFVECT
# Starred values were filed as active, the others as inactive; x = not tested or not shown. The list is not random: actives were taken first. Their share in the collection is about 1.6%.
SMILES,SENP1 FRET inh,TPT1 inh,CSN inh,Rpn11 block,HNF4A DNA FP,caTPT1 confirm,RNase T1 counter
Oc1[nH]c2ccccc2c1N=Nc1ccccc1,-21.7,7.7,-23.7,-85.7,-73.2,x,x
Cc1nnc(NS(=O)(=O)c2ccc(Br)cc2)s1,0.0,-3.7,1.6,-1.2,-0.1,x,x
CCN(CC)c1ccc(/C=N/N2C(=O)c3ccccc3C2=O)c(O)c1,-28.6,45.4*,2.4,4.2,1.1,9.9,12.4
C=CCNC(=O)CSc1nc2cc(C(=O)OCC)ccc2n1CC,0.2,-0.6,-1.0,-1.3,-0.9,x,x
COc1ccc(CN2CCN(Cc3cc(=O)oc4cc(C)ccc34)CC2)c(OC)c1OC,-2.5,26.5*,-0.4,-1.8,0.9,9.5,12.7
CCCN1C(=O)/C(=C\C=C2/Sc3ccccc3N2CCO)SC1=S,28.3,63.9*,13.1,14.2,14.9,42.0*,54.2*
Cc1cc(C(=O)OCC(=O)c2ccc(Br)s2)no1,-0.7,1.7,-0.1,4.2,3.7,x,x
COc1ccccc1C#CC1=CC(=O)C[C@H](c2ccc(F)cc2)C1,-2.9,x,-6.7,-2.0,-4.5,x,x
CCOC(=O)/C(C#N)=C\c1ccc(N2CCN(C/C=C/c3ccccc3)CC2)cc1,-25.2,46.2*,16.6,x,6.0,81.6*,91.8*
O=[N+]([O-])C(/C=C(\Cl)[N+](=O)[O-])=C1N(Cc2ccc(Cl)nc2)CCN1Cc1ccc(Cl)nc1,-1.5,40.4*,7.1,8.3,0.2,50.7*,70.4*
CN1/C(=C\C=C2/SC(=S)N(CC(=O)O)C2=O)C(C)(C)c2ccccc21,95.7,78.6*,-73.8,x,-97.8,74.5*,78.3*
COc1ccccc1/C=C/C=C1\Oc2c(ccc(O)c2CN2CCN(CCO)CC2)C1=O,-29.1,39.4*,64.0,x,40.1*,46.0*,54.4*
C#CCNC(=O)C[C@@H]1C[C@@]2(C(=O)OCC)CCCC=C2N(Cc2ccc3c(c2)OCO3)C1=O,-1.4,x,1.0,x,0.9,x,x
Cn1ccnc1SCC(=O)c1cc2ccccc2o1,-11.6,61.3*,4.9,38.2,14.9,29.4*,40.8*
CC(C)C(=O)NC(=S)/C=C1/N(C)c2ccccc2C1(C)C,-19.5,28.0*,48.0*,x,69.2*,16.9,23.9*
Cc1ccsc1C(=O)N1CCC1(C)C(=O)NS(=O)(=O)c1ccccc1C(F)(F)F (centres undefined),-2.0,x,-0.4,-2.4,-5.7,x,x
N#C/C(=C\c1ccncc1)c1nc2ccccc2[nH]1,-33.9,x,-0.7,18.4,1.9,x,x
CC1C/C(=C/c2cccn2C)C(=O)/C(=C/c2cccn2C)C1 (centres undefined),-19.9,190.6*,-66.5,x,91.2,187.0*,169.6*
Cc1ccc(C(=O)NC(=S)/C=C2\N(C)c3ccccc3C2(C)C)cc1,-61.5,10.2,27.6,31.7,13.1,x,x
COc1ccc(-c2csc(NC(=O)CSCc3c(C)noc3C)n2)c(OC)c1,-0.8,2.5,-2.6,-1.9,-0.9,x,x
COC(=O)[C@@H]1C[C@@H]2CC[C@@H](O)C[C@@H]2N1Cc1ccccc1OS(=O)(=O)c1ccc(C)cc1,-35.1,33.6*,9.0,20.6,26.1,37.4*,47.5*
COc1cc(/C=C(\C#N)c2nc3ccccc3s2)ccc1OCC(=O)Nc1ccccc1,-24.2,60.0*,39.7*,x,33.0*,32.5*,43.9*
CC(C)=C(C#N)c1nc2ccccc2s1,-9.7,25.2*,-3.8,6.3,-0.7,7.5,8.7
COc1ccccc1S(=O)(=O)N(C)C[C@@H]1OCc2cnnn2CCCC(=O)N([C@H](C)CO)C[C@H]1C,-0.1,x,-0.1,-0.5,-9.7,x,x
Cc1nn(-c2ccccc2)c(N2CCCC2)c1/C=C1\N=C(c2ccc(OC(C)C)cc2)OC1=O,-23.8,43.3*,0.4,x,1.1,72.6*,81.4*
SMILES,SENP1 FRET inh,TPT1 inh,CSN inh,Rpn11 block,HNF4A DNA FP,caTPT1 confirm,RNase T1 counter
Cc1ccc2c(nc3s/c(=C/c4cccs4)c(=O)n32)c1C,1.6,x,4.2,10.7,6.0,x,x
CN(C)c1ccc2c(=O)cc[nH]c2c1,-18.3,x,1.0,6.1,9.5,x,x
CC(=O)C[C@H]1SC[C@@H](C(C)C)N1S(=O)(=O)c1ccc(C)cc1,2.2,x,-4.1,x,0.0,x,x
Cc1nc2c(sc(=S)n2Cc2ccco2)c(=O)n1CC(=O)Nc1cc(F)ccc1F,2.1,-3.4,5.0,1.7,-6.6,x,x
Cn1cc(CNCc2ccccc2OCC(O)CN2CCc3ccccc3C2)cn1 (centres undefined),-2.3,26.4*,-5.8,-0.6,3.4,9.4,11.5
Cc1ccc(O)c(C(=O)c2cc(C#N)c(=O)n(-c3nccs3)c2)c1,-38.8,55.7*,-103.5,x,35.4,54.0*,61.4*
O=C(NCCNC(=O)c1ccco1)c1cccc(F)c1,0.7,46.9*,-5.0,0.3,1.0,9.8,11.7
CC1C/C(=C/c2ccncc2)C(=O)/C(=C/c2ccncc2)C1 (centres undefined),-1.1,3.4,17.8,12.1,0.2,x,x
O=C(c1[nH]c(C(F)(F)F)nc1-c1ccccc1)N1CCN(c2cccc(C(F)(F)F)n2)CC1,0.3,x,-1.0,6.7,-0.4,x,x
O=C(O)c1ccc(-c2sc(Nc3ccccc3)n[n+]2-c2ccc(F)cc2)cc1,0.6,0.7,-5.6,-2.8,0.9,x,x
CCN(CC)c1ccc(/C=C(\C#N)C(N)=S)cc1,-33.7,104.1*,-75.8,x,102.5,-3.4,9.9
O=[N+]([O-])c1ccc(N/N=C/c2ccccc2)c(F)c1,-26.6,27.1*,2.7,16.1,11.6,43.5*,54.4*
CCc1cc2c(=O)[nH]c(-c3ccncc3)nc2s1,-8.8,28.8*,-1.2,-5.8,4.8,3.4,6.4
Cc1ccsc1/C=C/c1ccc2cccc(O)c2n1,-17.8,1.9,2.2,2.9,2.0,x,x
O=C(NN1C(=O)C2C3C=CC(C3)C2C1=O)c1cccc(Cl)c1 (centres undefined),-2.8,-4.5,-10.5,-3.5,0.3,x,x
CCN(CC)c1ccc(/C=N/N2C(=O)c3ccccc3C2=O)cc1,-0.8,-0.7,0.3,-8.5,-1.4,x,x
COc1ccc2nc(Nc3nc(C)c(CCC(C)C)c(=O)[nH]3)nc(C)c2c1,1.0,24.5*,2.1,-0.1,4.3,2.5,7.3
